Experimental data published in ChEMBL document CHEMBL4840303, “Design, synthesis, biological evaluation and pharmacophore model analysis of novel tetrahydropyrrolo[3,4-c]pyrazol derivatives as potential TRKs inhibitors” (Eur J Med Chem, 2021).

Columns and labels:
KM12 [1] = experiment: Induction of apoptosis in human KM12 cells assessed as viable cells at 125 nM measured after 48 hrs by AnnexinV-FITC/PI staining based flowcytometry assay relative to control; format: functional; conditions: read-out: Activity
Method in brief: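 10^5 cells in Annexin V binding buffer stained with FITC-Annexin V and PI for 10 min at room temperature in the dark, diluted with PBS and analysed by flow cytometry (FITC 494/518 nm, PI 535/617 nm).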

KM12 [2] = experiment: Induction of apoptosis in human KM12 cells assessed as early apoptotic cells at 125 nM measured after 48 hrs by AnnexinV-FITC/PI staining based flowcytometry assay relative to control; format: functional
Method in brief: (§1)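 They were detached with trypsin, washed twice in PBS, and 10^5 cells were suspended in Annexin V binding buffer. Cells were stained with FITC-Annexin V and PI for 10 min at room temperature in the dark, diluted with PBS and analysed by flow cytometry.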

[3] = Clearance in Sprague dawley rat at 1 mg/kg, iv; format: ADME, organism-based; conditions: in vivo
Method in brief: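 Blood was collected into heparin tubes at specified time points and centrifuged at once (4 °C, 4000 rpm, 20 min). Plasma levels were quantified by LC-MS/MS. Parameters came from noncompartmental analysis.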

[4] = target: Serine/threonine-protein kinase PLK4 (Homo sapiens) (UniProt O00444); experiment: Inhibition of recombinant GST-tagged human PLK4 expressed in baculovirus expression system at 1 uM measured by select screen assay relative to control
Method in brief: (§2)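 Single-concentration profiling at 1.0 µM in a 28-kinase SelectScreen panel; percent inhibition reported.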

[5] = target: Epidermal growth factor receptor (Homo sapiens) (UniProt P00533); experiment: Inhibition of recombinant GST-tagged human EGFR (668 to 1210) expressed in baculovirus expression system at 1 uM measured by select screen assay relative to control; method in brief: as §2
KM12 [6] = experiment: Induction of apoptosis in human KM12 cells assessed as early apoptotic cells at 250 nM measured after 48 hrs by AnnexinV-FITC/PI staining based flowcytometry assay relative to control; format: functional; method in brief: as §1
[7] = target: BDNF/NT-3 growth factors receptor (Homo sapiens, UniProt Q16620); experiment: Inhibition of N-terminal GST-tagged human TRKB (456 to 822 residues) expressed in baculovirus infected Sf21 cells using TK as substrate in presence of ATP measured after 40 mins by HTRF assay
Sequence of BDNF/NT-3 growth factors receptor (Q16620 whole entry, the tested form may be a part): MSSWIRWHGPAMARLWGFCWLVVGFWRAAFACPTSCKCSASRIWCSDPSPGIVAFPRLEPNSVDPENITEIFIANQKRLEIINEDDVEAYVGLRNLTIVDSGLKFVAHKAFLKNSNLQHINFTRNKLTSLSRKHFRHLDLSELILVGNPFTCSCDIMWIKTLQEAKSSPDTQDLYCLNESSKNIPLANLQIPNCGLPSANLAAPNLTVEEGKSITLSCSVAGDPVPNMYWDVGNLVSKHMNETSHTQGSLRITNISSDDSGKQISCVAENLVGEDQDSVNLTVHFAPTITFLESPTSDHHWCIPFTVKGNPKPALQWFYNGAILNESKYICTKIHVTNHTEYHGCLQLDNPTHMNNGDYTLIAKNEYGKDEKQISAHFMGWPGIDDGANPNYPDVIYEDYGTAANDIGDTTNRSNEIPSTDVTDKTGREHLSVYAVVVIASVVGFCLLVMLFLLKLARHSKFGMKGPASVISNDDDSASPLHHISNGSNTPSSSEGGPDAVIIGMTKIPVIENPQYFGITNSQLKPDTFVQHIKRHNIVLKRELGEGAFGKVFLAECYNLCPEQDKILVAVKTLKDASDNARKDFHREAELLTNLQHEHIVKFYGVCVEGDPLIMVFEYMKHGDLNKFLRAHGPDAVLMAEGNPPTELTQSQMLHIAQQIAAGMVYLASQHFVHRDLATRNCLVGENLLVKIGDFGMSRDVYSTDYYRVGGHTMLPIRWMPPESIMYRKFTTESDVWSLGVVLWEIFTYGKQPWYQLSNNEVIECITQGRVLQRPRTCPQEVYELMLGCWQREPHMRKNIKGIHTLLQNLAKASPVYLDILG

Sequence of Serine/threonine-protein kinase PLK4 (Homo sapiens) (O00444 whole entry): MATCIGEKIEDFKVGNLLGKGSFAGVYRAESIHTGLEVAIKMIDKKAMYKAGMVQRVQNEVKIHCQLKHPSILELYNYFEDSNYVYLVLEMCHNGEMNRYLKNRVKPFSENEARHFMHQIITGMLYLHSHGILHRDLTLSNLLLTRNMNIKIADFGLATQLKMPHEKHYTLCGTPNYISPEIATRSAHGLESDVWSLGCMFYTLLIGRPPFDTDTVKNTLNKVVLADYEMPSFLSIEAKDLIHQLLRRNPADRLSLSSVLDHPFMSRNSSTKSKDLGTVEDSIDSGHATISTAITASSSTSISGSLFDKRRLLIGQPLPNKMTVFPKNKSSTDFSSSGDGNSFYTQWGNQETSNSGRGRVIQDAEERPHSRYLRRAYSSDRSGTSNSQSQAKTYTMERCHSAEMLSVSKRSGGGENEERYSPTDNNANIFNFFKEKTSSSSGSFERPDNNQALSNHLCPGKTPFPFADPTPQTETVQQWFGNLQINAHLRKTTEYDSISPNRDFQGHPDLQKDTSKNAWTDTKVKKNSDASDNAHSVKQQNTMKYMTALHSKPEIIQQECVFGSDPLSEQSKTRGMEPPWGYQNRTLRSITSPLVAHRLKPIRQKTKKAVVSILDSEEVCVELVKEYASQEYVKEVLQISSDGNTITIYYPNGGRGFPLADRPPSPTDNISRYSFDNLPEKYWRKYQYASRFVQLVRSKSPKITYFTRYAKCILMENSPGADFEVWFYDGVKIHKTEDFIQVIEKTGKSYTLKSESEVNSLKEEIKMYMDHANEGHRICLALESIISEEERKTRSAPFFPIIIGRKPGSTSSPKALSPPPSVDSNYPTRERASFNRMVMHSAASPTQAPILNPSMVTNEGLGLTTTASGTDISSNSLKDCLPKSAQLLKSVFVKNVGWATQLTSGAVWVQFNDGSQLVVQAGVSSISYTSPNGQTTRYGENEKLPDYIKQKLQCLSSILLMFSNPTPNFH
Sequence of Epidermal growth factor receptor (Homo sapiens) (P00533 whole entry): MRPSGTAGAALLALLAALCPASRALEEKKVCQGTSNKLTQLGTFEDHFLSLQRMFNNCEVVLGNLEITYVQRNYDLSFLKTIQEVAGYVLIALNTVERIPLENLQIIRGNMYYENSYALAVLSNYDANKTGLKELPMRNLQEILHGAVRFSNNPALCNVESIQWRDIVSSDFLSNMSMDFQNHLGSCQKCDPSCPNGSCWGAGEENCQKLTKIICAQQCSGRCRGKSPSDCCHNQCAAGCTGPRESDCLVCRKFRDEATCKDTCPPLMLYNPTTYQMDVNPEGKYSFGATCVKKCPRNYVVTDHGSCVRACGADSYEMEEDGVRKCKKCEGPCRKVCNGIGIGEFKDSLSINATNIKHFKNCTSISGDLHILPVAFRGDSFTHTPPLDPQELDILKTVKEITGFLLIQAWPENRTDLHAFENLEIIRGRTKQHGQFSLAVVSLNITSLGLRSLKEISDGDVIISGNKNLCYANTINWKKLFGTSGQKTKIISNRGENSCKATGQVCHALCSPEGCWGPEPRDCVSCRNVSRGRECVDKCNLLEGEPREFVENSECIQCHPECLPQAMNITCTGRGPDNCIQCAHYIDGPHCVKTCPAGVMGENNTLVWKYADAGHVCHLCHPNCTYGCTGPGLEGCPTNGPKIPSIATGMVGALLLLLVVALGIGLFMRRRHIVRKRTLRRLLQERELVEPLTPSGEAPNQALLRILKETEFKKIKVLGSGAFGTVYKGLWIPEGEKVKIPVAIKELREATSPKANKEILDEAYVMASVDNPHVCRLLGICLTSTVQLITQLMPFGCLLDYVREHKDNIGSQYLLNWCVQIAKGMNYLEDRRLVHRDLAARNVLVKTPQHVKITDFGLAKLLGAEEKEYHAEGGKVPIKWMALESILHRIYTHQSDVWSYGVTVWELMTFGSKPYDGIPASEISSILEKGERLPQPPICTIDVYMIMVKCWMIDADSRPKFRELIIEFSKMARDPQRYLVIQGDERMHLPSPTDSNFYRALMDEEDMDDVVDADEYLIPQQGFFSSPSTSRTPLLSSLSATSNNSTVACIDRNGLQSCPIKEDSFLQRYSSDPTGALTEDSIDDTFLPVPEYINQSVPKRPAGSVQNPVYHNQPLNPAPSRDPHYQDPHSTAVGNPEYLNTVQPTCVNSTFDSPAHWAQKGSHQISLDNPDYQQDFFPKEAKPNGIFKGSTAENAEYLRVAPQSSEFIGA

clearance [3]: 8.08 mL/min/kg
inhibition [4]: 0%
inhibition [5]: 4%
IC50 [7]: 28 nM
SMILES: CN1CCN(c2ccc(C(=O)Nc3n[nH]c4c3CN(Cc3cc(F)cc(F)c3)C4(C)C)cc2)CC1
viability at 0.125 µM (KM12 [1]): 63.5%
Activity (KM12 [2]): 18.15%
Activity (KM12 [6]): 32.95%
